# This is a sample that favours compounds with a hit; in the whole collection about 3.1% have one here.
# INS promoter inh = inhibitors of insulin promoter-driven GFP, primary screen, imaging, TRM-6 cells (human fetal islet line), eGFP reporter, cell count; AID 1273, 2008; reporter expression induced with tamoxifen; 130,000 compounds, 0.9% hits; inhibition, % at 2 µM;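 active = inhibition above the mean plus 3 SD, with well images judged a real hit on visual review, cut at about 60% in these data, passing the limit was not always enough; inconclusive = inhibition over the cutoff but images rejected on review; inactive = inhibition not above the cutoff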
# RAM inhibit = inhibitors of the yeast RAM network, primary screen, dse1pr::URA3 reporter, 5-FOA selection; inhibition, % at 50 µM; AID 868, 2007; S. cerevisiae dse1pr::URA3 reporter, 5-FOA growth OD615, 2 d; analog-sensitive cbk1-as2 kinase mutant strain; 190,000 compounds, 1.8% hits;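 active = inhibition above a set limit, 3 SD over mean compound inhibition, cut at about 8.4% in these data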;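 also: 0% = DMSO-only wells with no growth and 100% = 10 µM 1-NA-PP1 full growth; inhibition rescues growth on 5-FOA so higher OD means more RAM inhibition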
# Yeast growth inh = growth inhibitors of yeast BB579 in restrictive medium, primary screen, yeast lifespan-shortening project, S. cerevisiae. OD615, 48 h. inhibition, % at 10 µM. 140,000 compounds, 0.51% hits. AID 804, 2007;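 active = inhibition above a set limit, 3 SD over the mean compound inhibition, cut at about 44% in these data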
#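 Assay system: S. cerevisiae DeaD strain BB579 yeast. Medium: CSMM-D restrictive synthetic medium containing dextrose (glucose). Times: 4 h cell preincubation, 48 h compound exposure, 30 °C humidified. Signal: OD615 turbidity measurement. Benchmarks: positive control amphotericin B 10 µg/mL.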
# Insulin prom up = insulin promoter activators in MIN6 cells, imaging, high-content screening, mouse beta cells. 190,000 compounds, 0.3% hits. z-score at 5 µM. MIN6 insulin promoter-GFP reporter; active compounds read high;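 active = z-score above 3 at 5 µM with at least 500 cells counted in the well; inconclusive = wells under 500 cells, flagged as cytotoxic or low count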
# Yeast lifespan up = compounds extending yeast replicative lifespan, primary screen, S. cerevisiae, OD615; S. cerevisiae growth with nicotinamide; deaD strain in restrictive glucose medium; inhibition of the nicotinamide effect, % at 10 µM; 130,000 compounds, 0.68% hits;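 active = inhibition above a set limit, placed 3 SD over the median of all compounds, cut at about 26% in these data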;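 also: 0% = nicotinamide-treated wells and 100% = cells grown without nicotinamide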
#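 assay system = DeaD-strain S. cerevisiae | buffer or medium = restrictive glucose medium | reagent = 1.5 mM nicotinamide | compound = 10 µM single point, 0.25% DMSO | incubation = 48 h compound exposure at 30 °C, humidified | signal = OD615 measurement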
# Numbers without * were called inactive; ? = inconclusive; nt = no result given.
SMILES,INS promoter inh,RAM inhibit,Yeast growth inh,Insulin prom up,Yeast lifespan up
NC(=O)CC(NC(=O)Cc1ccc(Br)cc1)c1ccc(N2CCC(Cc3ccccc3)CC2)c([N+](=O)[O-])c1 (configuration not stated),nt,nt,nt,-0.55,nt
Cc1ccc(OC(=O)CCN2C(=O)c3ccccc3C2=O)cc1C,nt,2,nt,0.25,nt
N#CC(C#N)=CC1=C2OC(c3ccccc3)=CC(c3ccccc3)=C2CCC1,-7,10*,-61,-0.24,0
CCN1C(=O)N(S(=O)(=O)c2ccc(C)cc2)[C@@H](c2ccccc2)C(C(=O)OC)=C1C,nt,nt,nt,-0.53,nt
COCCn1c(C)cc(C(=O)CSc2cc(C)c3ccc(OC)cc3n2)c1C,-15,5,-45,-0.31,6
CCOC(=O)c1cnc(-n2nc(C)cc2C)nc1NCCc1ccccc1,-7,-2,52*,-2.3,-15
CCOC(=O)c1c(-c2ccc(C)s2)csc1NC(=O)c1cccs1,-27,6,-70,nt,-8
CCOC(=O)c1cnc2c(-c3ccccc3OC)c(C)nn2c1C,-79,4,nt,-1.2,nt
CCc1ccc(N/C(SCc2ccccc2C)=C(/C#N)C(=O)NCc2ccco2)cc1,14,11*,-39,0.35,-20
Cc1[nH]c2ccccc2c1/C=N/Nc1ccccc1[N+](=O)[O-],nt,8.8*,nt,-1.1,nt
Cc1ccc(N=Cc2cccc(O)c2O)c(C)c1,nt,2,97*,0.07,-21
Cc1cc(Cl)ccc1Oc1ncc(-c2ccc(Cl)cc2)cn1,-59,11*,-41,nt,-2
Cc1ccc(-n2nc(C)c3c2OC(N)=C(C#N)C3c2ccoc2)cc1 (configuration not stated),nt,0,-66,0.1,30*
CCCCCNC(=O)c1c[nH]c2ccc(S(=O)(=O)N3CCC4(CC3)OCCO4)cc2c1=O,39,4,-53,-1.5,4
CCc1sc(N(C(=O)Cc2ccccc2)c2ccccc2F)nc1-c1ccc(C)cc1,nt,6,-13,-0.33,9
CC1=C(C#N)c2nc(N)c(C#N)c(C)c2/C1=C\c1ccc(OCC(=O)O)c(Cl)c1,nt,nt,nt,0.77,nt
CN(c1ccccc1)S(=O)(=O)c1cc(C(=O)N2CCN(c3ccccn3)CC2)ccc1Cl,-25,1,4,0.31,-1
C=CCOC(=O)CSCC(NC(=O)OC(C)(C)C)C(=O)OCC (configuration not stated),-10,0,-29,-0.97,3
COC(=O)c1ccc(S(=O)(=O)N2CCCCCC2)cc1,-9,1,-22,-0.21,2
C#Cc1ccc([C@@H]2C=C(C(=O)OCC=C)O[C@H](OCc3ccc(CO)cc3)C2)cc1,nt,10*,nt,-1.3,nt
N#Cc1ccccc1Sc1ccccc1C(=O)OCc1nnc(-c2ccccc2)o1,36,10*,-57,nt,-15
COc1ccc(/C=N/NC(=O)c2cccc(O)c2)cc1Cn1nc(C)c([N+](=O)[O-])c1C,nt,2,nt,0.42,nt
Cc1ccc([N+](=O)[O-])cc1NC(=O)C(Sc1ccccc1)c1ccccc1 (configuration not stated),-80,9.1*,-53,nt,-1
COc1ccc(OC)c(NC(=S)N2CCN(C/C=C/c3ccccc3)CC2)c1,14,-1,-37,-0.06,43*
CC(C)n1c(=O)c2c(O)cc(=O)oc2c2ccccc21,44,2,-8,nt,63*
SMILES,INS promoter inh,RAM inhibit,Yeast growth inh,Insulin prom up,Yeast lifespan up
CCOC(=O)c1c(C)[nH]c(N=Nc2ccc(C)cc2C)c1C,6,6,-13,0.45,-13
COc1ccc(C(=O)/C=C/c2ccc(O)cc2)cc1,nt,-1,nt,-0.32,nt
COc1ccc(-c2n[nH]c(C(F)(F)F)c2-c2cc3ccccc3o2)c(O)c1,-9,-1,100*,0.62,-29
Clc1ccc(Cn2cccn2)cn1,nt,1,nt,0.38,nt
COc1ccc(OC)c(-c2csc(N(C)C(=O)Cc3ccccc3)n2)c1,-6,9.8*,nt,1.1,nt
COC(=O)c1ccc(COC(=O)CCc2nc(-c3ccccc3)c(-c3ccccc3)o2)cc1,20,11*,-37,-0.42,-12
O=C(Nc1ccccc1)C1=C[C@@H](c2ccccc2)C[C@@H](OCc2ccc(CO)cc2)O1,nt,9.9*,nt,nt,nt
O=C(O)C1C2C=CC(O2)C1C(=O)NC1CCCc2ccccc21 (configuration not stated),-55,0,77*,1.9,-12
Cc1cccnc1CN1CCN(Cc2nc(C(c3ccccc3)c3ccccc3)no2)CC1,nt,2,nt,0.96,nt
COc1ccc(NC(=O)Cn2nnc(-c3ccccc3NC(=O)c3cccs3)n2)cc1,-57,5,-35,-0.34,-1
